# Results: ChEMBL document CHEMBL1129266, “Synthesis and biological activity of NK-1 selective, N-backbone cyclic analogs of the C-terminal hexapeptide of substance P” (J Med Chem, 1996)
# Starred links: 1 amine or outer side, 2 acyl side, 3 side chain; linkers in the order of their positions; H or OH if unused. Positions of bridges follow the written chain, without caps; N, C: chain ends. Non-standard residues stand in square brackets, D forms with d. Residues, ends and D or L forms follow the SMILES beside them. *: point of attachment. N(6-aminohexyl)Gly = O=C(CN(CCCCCCN[*:3])[*:1])[*:2]; NGly(3-aminopropyl) = O=C(CN(CCCN[*:3])[*:1])[*:2]; N(2-Aminoethyl)Gly = O=C(CN(CCN[*:3])[*:1])[*:2]; Adipoyl = O=C(CCCCC(=O)[*:2])[*:1]; Glutaryl = O=C(CCCC(=O)[*:2])[*:1]; X2 = CC(=O)NCCCN(CC(=O)[*:2])[*:1]; Gly(N(CH2)3NH2) = NCCCNCC(=O)O; Suc = O=C(CCC(=O)[*:2])[*:1]; X1 = CNC(=O)CCCCC(=O)*
# Legend:
# [1] = target: T1, Neuromedin-K receptor (Rattus norvegicus, UniProt P16177); assay: Effective concentration to activate Tachykinin receptor 3 in rat portal vein (RPV)
# T1 sequence (P16177 whole entry): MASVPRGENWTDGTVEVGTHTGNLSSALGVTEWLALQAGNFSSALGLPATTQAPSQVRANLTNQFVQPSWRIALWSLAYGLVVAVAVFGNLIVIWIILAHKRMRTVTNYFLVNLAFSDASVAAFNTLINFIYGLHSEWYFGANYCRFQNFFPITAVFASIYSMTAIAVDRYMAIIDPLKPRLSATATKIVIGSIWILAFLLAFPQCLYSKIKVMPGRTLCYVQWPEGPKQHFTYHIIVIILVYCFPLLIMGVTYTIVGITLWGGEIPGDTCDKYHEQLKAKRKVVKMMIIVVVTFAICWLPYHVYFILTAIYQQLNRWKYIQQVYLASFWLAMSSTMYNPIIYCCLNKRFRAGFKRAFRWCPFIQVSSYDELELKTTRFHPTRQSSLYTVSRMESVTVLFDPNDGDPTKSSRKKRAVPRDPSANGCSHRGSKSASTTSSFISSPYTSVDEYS
# Outline: (§1)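 Portal vein from rat killed by decapitation, mounted in a bath at 37 °C under about 0.5 g tension and equilibrated for 1 h. Peptides were then added at 20 min intervals to avoid receptor desensitization, and contractile responses were recorded.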
# [2] = target: Substance-P receptor (Cavia porcellus, UniProt P30547); assay: Effective concentration to activate Tachykinin receptor 1 in guinea pig ileum(GPI); type: tissue-based
# Chain of Substance-P receptor (P30547 whole entry): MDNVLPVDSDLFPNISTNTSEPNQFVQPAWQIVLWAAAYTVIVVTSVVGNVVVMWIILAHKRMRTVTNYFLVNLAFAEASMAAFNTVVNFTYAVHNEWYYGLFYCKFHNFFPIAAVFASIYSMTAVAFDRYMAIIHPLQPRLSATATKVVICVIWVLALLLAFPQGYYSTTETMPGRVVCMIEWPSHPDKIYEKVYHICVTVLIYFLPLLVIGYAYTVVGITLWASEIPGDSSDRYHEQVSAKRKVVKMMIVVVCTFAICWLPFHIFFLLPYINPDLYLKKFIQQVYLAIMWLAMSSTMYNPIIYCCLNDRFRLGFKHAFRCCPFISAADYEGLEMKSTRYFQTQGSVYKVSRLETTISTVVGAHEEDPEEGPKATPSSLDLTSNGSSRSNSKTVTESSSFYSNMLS
# [3] = target: T2, Substance-K receptor (Rattus norvegicus, UniProt P16610); assay: Effective concentration to activate Tachykinin receptor 2 in rat vas deferens (RVD)
# T2 sequence (P16610 whole entry): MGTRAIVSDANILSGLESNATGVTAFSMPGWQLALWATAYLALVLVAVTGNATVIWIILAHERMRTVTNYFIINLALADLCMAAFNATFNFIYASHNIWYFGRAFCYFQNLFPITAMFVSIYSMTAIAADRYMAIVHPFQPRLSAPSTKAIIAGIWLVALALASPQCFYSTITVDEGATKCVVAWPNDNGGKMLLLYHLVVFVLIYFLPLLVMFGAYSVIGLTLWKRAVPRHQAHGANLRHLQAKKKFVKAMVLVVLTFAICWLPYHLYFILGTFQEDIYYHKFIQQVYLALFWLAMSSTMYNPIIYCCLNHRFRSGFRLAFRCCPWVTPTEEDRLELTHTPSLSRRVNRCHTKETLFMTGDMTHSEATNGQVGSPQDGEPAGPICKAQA
# [4] = target: T1, Neuromedin-K receptor; assay: Effective concentration to activate Tachykinin receptor 3 in rat portal vein(RPV).; outline: as §1
# [5] = target: T2, Substance-K receptor; assay: Effective concentration to activate Tachykinin receptor 2 in rat vas deferens(RVD)
Compound,EC50 [1],EC50 [2],EC50 [3],EC50 [4],EC50 [5]
CSCC[C@H](NC(=O)[C@H](CC(C)C)NC(=O)CN(CCCN)C(=O)[C@H](Cc1ccccc1)NC(=O)[C@H](Cc1ccccc1)NC(=O)[C@H](CCCNC(=N)N)NC(C)=O)C(N)=O (Ac-RFF[Gly(N(CH2)3NH2)]LM-NH2),2 µM,0.3 µM,> 100 µM,–,–
CSCC[C@H](NC(=O)[C@H](CC(C)C)NC(=O)CN1CCNC(=O)CCC(=O)NCC(=O)N[C@@H](CCCN=C(N)N)C(=O)N[C@@H](Cc2ccccc2)C(=O)N[C@@H](Cc2ccccc2)C1=O)C(N)=O (GRFF[N(2-Aminoethyl)Gly]LM-NH2; linker N-5 via Suc),> 10 µM,> 10 µM,> 50 µM,–,–
CSCC[C@H](NC(=O)[C@H](CC(C)C)NC(=O)CN1CCNC(=O)CCC(=O)N[C@@H](CCCNC(=N)N)C(=O)N[C@@H](Cc2ccccc2)C(=O)N[C@@H](Cc2ccccc2)C1=O)C(N)=O (RFF[N(2-Aminoethyl)Gly]LM-NH2; linker N-4 via Suc),> 10 µM,4 µM,> 50 µM,–,–
CSCC[C@H](NC(=O)[C@H](CC(C)C)NC(=O)CN1CCCCCCNC(=O)CCCC(=O)N[C@@H](CCCN=C(N)N)C(=O)N[C@@H](Cc2ccccc2)C(=O)N[C@@H](Cc2ccccc2)C1=O)C(N)=O (RFF[N(6-aminohexyl)Gly]LM-NH2; linker N-4 via Glutaryl),1 µM,0.06 µM,> 50 µM,–,–
CSCC[C@H](NC(=O)[C@H](CC(C)C)NC(=O)CN1CCCCCCNC(=O)CCC(=O)N[C@@H](CCCN=C(N)N)C(=O)N[C@@H](Cc2ccccc2)C(=O)N[C@@H](Cc2ccccc2)C1=O)C(N)=O (RFF[N(6-aminohexyl)Gly]LM-NH2; linker N-4 via Suc),1 µM,0.16 µM,> 50 µM,–,–
CSCC[C@H](NC(=O)[C@H](CC(C)C)NC(=O)CN1CCCNC(=O)CCCCC(=O)N[C@@H](CCCN=C(N)N)C(=O)N[C@@H](Cc2ccccc2)C(=O)N[C@@H](Cc2ccccc2)C1=O)C(N)=O (RFF[NGly(3-aminopropyl)]LM-NH2; linker N-4 via Adipoyl),> 10 µM,0.005 µM,> 200 µM,–,–
CSCC[C@H](NC(=O)[C@H](CC(C)C)NC(=O)CN1CCCNC(=O)CCCC(=O)N[C@@H](CCCN=C(N)N)C(=O)N[C@@H](Cc2ccccc2)C(=O)N[C@@H](Cc2ccccc2)C1=O)C(N)=O (RFF[NGly(3-aminopropyl)]LM-NH2; linker N-4 via Glutaryl),> 10 µM,0.011 µM,> 50 µM,–,–
CSCC[C@H](NC(=O)[C@H](CC(C)C)NC(=O)CN1CCCNC(=O)CCC(=O)N[C@@H](CCCN=C(N)N)C(=O)N[C@@H](Cc2ccccc2)C(=O)N[C@@H](Cc2ccccc2)C1=O)C(N)=O (RFF[NGly(3-aminopropyl)]LM-NH2; linker N-4 via Suc),> 10 µM,0.18 µM,> 50 µM,–,–
CNC(=O)CCCCC(=O)N[C@@H](CCCNC(=N)N)C(=O)N[C@@H](Cc1ccccc1)C(=O)N[C@@H](Cc1ccccc1)C(=O)N(CCCNC(C)=O)CC(=O)N[C@@H](CC(C)C)C(=O)N[C@@H](CCSC)C(N)=O (X1-RFF[X2]LM-NH2),–,0.4 µM,–,2 µM,> 100 µM
CSCC[C@H](NC(=O)[C@H](CC(C)C)NC(=O)CNC(=O)[C@H](Cc1ccccc1)N(C)C(=O)[C@H](Cc1ccccc1)NC(=O)[C@H](CC(=O)O)NC(=O)CCC(=O)O)C(N)=O [SENKTIDE],–,35 µM,> 200 µM,–,–
Ac-RFFPLM-NH2,–,0.003 µM,> 200 µM,> 50 µM,–
